Screens from PubChem.
Hits are enriched below; roughly 5.3% of the tested compounds scored in any of these assays.
Beta apoptosis: beta cell apoptosis inhibition; INS-1E cytokine-induced death, ATP luminescence, 48 h; percent of positive-control rescue, neutral wells zero; protection from apoptosis, % (test concentration not listed); 300,000 compounds, 0.8% hits;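 active = Every replicate reaches about 75%, or at least half do and their mean reaches it too, limit read from the data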;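 also: 0% = cytokine-treated negative control wells and 100% = positive control rescue; higher means more ATP so stronger rescue from cytokine killing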
T cruzi inh: T. cruzi replication inhibition. 300,000 compounds, 1.4% hits. inhibition, % (concentration not given with the values). T. cruzi beta-gal in NIH3T3, luminescence, 90 h;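 active = mean inhibition across valid replicates above about 55%, limit read from the data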;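 also: signal also drops with host cell toxicity which is not excluded here; 0% = plate median of DMSO wells and 100% = zero luminescence signal; higher percent means less beta-gal luminescence so fewer parasites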
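compound dosing = single 50 nL compound addition per well in DMSO | material = NIH/3T3 host cells with β-galactosidase reporter T. cruzi | input = 5,000 host fibroblasts per well | timing = ≥90 h infection period, 3 h prior cell attachment | read-out basis = percent inhibition of parasite-derived β-gal signal | detection = GalScreen β-gal luminescence, detergent lysis, 60 min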
NLRP3 yeast inh: blocks the NALP3 inflammasome reconstituted in yeast | Yeast reconstituted NLRP3/ASC/caspase-1, beta-gal luminescence, 24 h | inhibition, % at 10 µM | 330,000 compounds, 0.39% hits;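 active = inhibition of 50% or more; inactive = inhibition below 50%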;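 also: plate controls were induced DMSO wells for no effect and uninduced yeast grown without galactose for full effect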
Calb FLC: affects C. albicans growth with fluconazole; C. albicans CaCi-2 (fluconazole-resistant clinical isolate) + fluconazole, Alamar Blue growth, 48 h; growth inhibition, % (no concentration beside the values); 300,000 compounds, 0.57% hits;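 active = growth inhibition above about 58% in most replicates, limit read from the data, passing the limit was not always enough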;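 also: all wells also contain fluconazole at 8 µg/ml as a sub-toxic cotreatment; 0% = median of DMSO wells and 100% = median of geldanamycin control wells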
Mdm2-MdmX inh: disrupts the human Mdm2-MdmX interaction; AID 485346; inhibition, % at 8 µM; SaOS-2 split-luciferase Mdm2/MdmX complementation, luminescence; O15151+Q00987; 330,000 compounds, 3% hits;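 active = inhibition of at least 50% at 8 µM in the primary screen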
CSC inhib: cancer stem cell inhibition | 300,000 compounds, 1.1% hits | inhibition, % at 7.5 µM | cancer stem cell-like cells viability, luminescence; in the data active = inhibition above about 75%; tested in HMLE shEcad cells
Mdm2 MdmX conf: confirmation of human Mdm2/MdmX interaction inhibitors | Mdm2-MdmX binding, luminescent assay | 10,000 compounds, 55% hits | shares compounds with Mdm2-MdmX inh | inhibition, % at 8 µM; in the data active = inhibition above about 40%
Full FLuc ctr: full-length luciferase inhibition in Mdm2/MdmX counter-screen; shares compounds with Mdm2-MdmX inh; 6,200 compounds, 77% hits; inhibition, % at 8 µM; SaOS-2 full-length luciferase counterscreen, luminescence; AID 504607;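 active = mean inhibition at 8 µM reaching about 37%, which flags the compound as non-specific, limit read from the data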;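 also: p53-null SaOS-2 cells with luciferase driven by a doxycycline-inducible promoter; compound on cells about two nights before reading with doxycycline added after day one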
* marks the source's active call; other numbers are inactive results; ? = inconclusive; / = no result shown.

SMILES	Beta apoptosis	T cruzi inh	NLRP3 yeast inh	Calb FLC	Mdm2-MdmX inh	CSC inhib	Mdm2 MdmX conf	others
CCOc1cc(/C=C2/NC(=S)NC2=O)ccc1OCc1ccc([N+](=O)[O-])cc1	41.4	-1.6	35.2	2.5	59.9*	32.0	34.8
CC(C)(C)S(=O)(=O)/C(C#N)=C/c1sccc1C1OCCO1	-3.1	-3.5	0.0	2.6	-6.6	24.4	/
CCCCc1cc(=O)oc2c(CN(C)C)c(O)ccc12	/	-14.9	-6.1	-0.7	-14.5	18.7	/
NC(=O)c1ccc(NC(=O)COC(=O)c2cc3ccccc3cc2O)cc1	-2.8	/	-3.8	/	54.5*	-13.6	-10.2
O=C(COc1ccc(F)cc1)NCCN1CCCC1	-3.6	-8.1	10.8	-4.9	-11.4	-1.4	/
CC(=Nc1ccccc1)c1sc2ccccc2c1O	-4.4	26.3	22.5	7.0	-285.4	10.6	/
CC(C)/C=N/NC(=O)c1cccc(N2CCCC2=O)c1	-2.6	-11.0	-5.8	-1.4	5.6	3.8	/
Cc1ccccc1Nc1nc(N)nc(CCl)n1	-5.6	6.8	1.7	2.7	93.6*	-4.9	91.2*	Full FLuc ctr=40.1*
COc1ccccc1S(=O)(=O)N1CCC(C(=O)O)(c2ccccc2)CC1	4.3	1.2	-5.9	-0.4	-11.7	6.2	/
CN(Cc1ncc[nH]1)Cc1cn(-c2ccccc2)nc1-c1ccc2c(c1)OCO2	1.5	10.3	-15.3	?	18.4	-20.0	/
O=C(Nc1cccc(Cl)c1)Nc1ccc(Br)cc1F	/	?	44.0	-1.7	81.5*	/	80.0*	Full FLuc ctr=54.8*
Cc1c(C(=O)N2CCC(C)CC2)oc2ccc3c(c12)C(O)CC1(CCCCC1)O3 (stereo not given)	3.6	6.3	17.9	-3.5	75.6*	11.6	23.4
Cc1cc(SCC(=O)c2ccc(O)c(O)c2)n2nc(C)c(-c3ccccc3)c2n1	0.4	21.0	10.7	?	51.9*	119.0*	57.1*	Full FLuc ctr=54.4*
CCN(CC)CCNC(=O)c1ccc(NC(=O)C2CCN(c3ncnc4sc(C)c(C)c34)CC2)cc1	0.2	3.2	0.3	13.4	90.9*	10.5	61.0*	Full FLuc ctr=21.9
Cc1ccc(/C=C(\NC(=O)c2ccccc2)C(=O)N2CCCCC2)cc1	0.0	-9.8	-2.2	2.3	5.4	5.4	/
COc1ccc(-n2nnnc2S(=O)(=O)Cc2ccc(C(=O)O)cc2)cc1	-27.6	-12.2	20.4	-14.5	40.1	51.1	/
CCOc1ccc2[nH]c(=O)c(CN(CCN3CCCC3)C(=S)Nc3ccccc3OCC)cc2c1	-3.2	12.8	21.8	2.2	100.3*	-15.5	16.6
CC(C)(C)SC(=O)CC1NS(=O)(=O)OCC1NC(=O)OCC(Cl)(Cl)Cl (stereo not given)	/	-7.2	15.2	9.5	8.6	18.6	/
CCCCN1CCNC[C@H]1Cc1ccc(O)cc1	6.1	-8.6	3.6	-7.1	4.8	-3.6	/
CCN1CCN(c2ccc(S(=O)(=O)N3CCCCC3)cc2NC(=O)/C=C/c2cccc(OC)c2OC)CC1	-2.1	37.8	14.2	1.1	75.3*	3.0	49.8*	Full FLuc ctr=77.2*
COc1ccc(-c2csc(NC(=S)NC(=O)/C=C/c3ccco3)n2)cc1Br	7.6	19.9	-0.5	1.6	85.0*	78.9*	65.2*	Full FLuc ctr=59.1*
Cc1cc(C)c(OCCNCc2ccccc2)c(C)c1	/	4.8	24.9	0.2	14.7	/	/
O=C(NC(=S)Nc1cccc(NC(=O)c2ccc(Cl)cc2Cl)c1)c1cccs1	3.5	0.8	15.3	-10.9	15.3	-1.7	/
CCN1CCN(CCNC(=O)C2CCCN(Cc3nc(-c4cccc(Cl)c4)oc3C)C2)CC1 (stereo not given)	6.3	23.4	16.3	-4.5	62.9*	5.0	31.9
CC1C(c2ccccc2)N(C)C(c2ccccc2)C(C)C1(O)C#Cc1ccccc1 (stereo not given)	10.3	/	-10.4	/	71.2*	/	24.9
O=[N+]([O-])CC(c1ccccc1)c1c[nH]c2ccccc12 (stereo not given)	1.7	0.1	-15.0	0.4	33.8	68.8	/
